# MrgX1 antag = antagonists of human MrgX1 receptor, primary screen, HEK293 cells, Fluo-4 calcium flux | Mas-related G-protein coupled receptor member X1 (Homo sapiens), Q96LB2 | AID 588676, 2011 | BAM8-22 antagonism; hits give low values | B-score at 10 µM | 1.3% of 310,000 active;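 active means calcium-response B-score plate-corrected more than 3 library SD below zero, starting fluorescence within 5 deviations, no agonist response on first addition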;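 further: peak minus trough fluorescence over baseline after final BAM8-22 challenge near maximal dose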
# Target sequence (Q96LB2 whole entry, looked up): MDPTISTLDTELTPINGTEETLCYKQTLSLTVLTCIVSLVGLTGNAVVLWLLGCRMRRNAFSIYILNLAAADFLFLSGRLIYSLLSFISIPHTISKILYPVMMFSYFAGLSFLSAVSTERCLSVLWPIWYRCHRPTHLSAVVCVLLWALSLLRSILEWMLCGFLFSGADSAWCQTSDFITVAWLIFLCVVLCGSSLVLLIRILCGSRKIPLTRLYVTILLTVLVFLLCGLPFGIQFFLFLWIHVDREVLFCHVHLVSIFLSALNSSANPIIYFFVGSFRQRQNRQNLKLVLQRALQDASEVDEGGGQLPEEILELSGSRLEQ
# MrgX1 allo act = positive allosteric modulators of MrgX1, primary screen, HEK293 cells, Fluo-4 calcium flux. Mas-related G-protein coupled receptor member X1 (Homo sapiens), Q96LB2. FDSS; hits give high values. B-score at 10 µM. 0.63% of 310,000 active. AID 588675, 2011;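 active means plate-corrected calcium response at least 3 library SD above typical, normal starting fluorescence, not activating the receptor alone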;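 further: compound read alongside a low EC10 to EC30 dose of BAM8-22 agonist; peak minus trough fluorescence over baseline measured at the second addition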
# RGS4 pot = RGS4 potentiators or activators, primary screen, cell-based, HEK293 M3R inducible RGS4, calcium flux. carbachol calcium flux Fluo4; hits give low values. B-score at 10 µM. 0.92% of 310,000 active;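 active means B-score of the integrated calcium signal more than 4 SD below the library mean, with starting fluorescence not abnormally high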;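 further: negative B-score means reduced calcium response which marks RGS4 activation or potentiation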
#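 test system = M3R-expressing HEK293 line, RGS4 induced by doxycycline | probe or stimulus = carbachol at ECmax as muscarinic agonist stimulus | timing = dye loading 30 min 37 °C, buffer rest 30 min RT | signal = calcium dye Fluo4 fluorescence | evaluation = B score from integrated fluorescence ratio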
# MrgX1 ag = agonists of human MrgX1 receptor, primary screen, HEK293 cells, Fluo-4 calcium flux. Mas-related G-protein coupled receptor member X1 (Homo sapiens), Q96LB2. Fluo-4 calcium fluorescence, agonist mode; hits give high values. B-score at 10 µM. 0.44% of 310,000 active;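 active means calcium response B-score plate-corrected fluorescence ratio at least 3 library SD, with starting fluorescence B-score inside 5 SD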
#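 times = overnight plating, then 30 min 37 °C plus 30 min room-temperature dye loading | assay system = stable human MrgX1 HEK293 cell line | input = fifteen thousand cells per well | signal = kinetic calcium dye fluorescence, Fluo-4 NW | dosing = compound delivered in addition one of three | read-out = B-scored fluorescence response ratio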
# RGS4 inh = RGS4 inhibitors, primary screen, cell-based, HEK293 M3R inducible RGS4, calcium flux; B-score at 10 µM; Fluo-4 calcium flux; hits give high values; triggered by carbachol at its EC20; Regulator of G-protein signaling 4 (Homo sapiens), P49798; AID 463165, 2010; 0.45% of 310,000 active;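 active means B-score, a plate-corrected calcium signal, over three deviations above library mean, with baseline fluorescence within five deviations of library mean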;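 further: RGS4 expression induced by doxycycline in cells with stable M3 receptor; B-score is computed from the integrated fluorescence ratio over baseline after carbachol; higher B-score means a larger calcium signal and so more RGS4 inhibition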
# Target sequence (P49798 whole entry, looked up): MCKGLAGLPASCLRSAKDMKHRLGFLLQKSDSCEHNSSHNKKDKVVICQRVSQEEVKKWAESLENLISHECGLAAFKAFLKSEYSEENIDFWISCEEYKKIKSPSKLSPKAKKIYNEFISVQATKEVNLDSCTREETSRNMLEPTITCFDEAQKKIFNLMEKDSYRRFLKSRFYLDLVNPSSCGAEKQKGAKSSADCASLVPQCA
# RGS4 block valid = enhanced carbachol calcium response, M3R/RGS4 cells, RGS4 inhibitor project, cell-based, validation screen, HEK293 M3R/RGS4, calcium flux; AID 492999, 2010; 65% of 1,700 active; shares compounds with RGS4 inh; calcium response, % at 10 µM; carbachol calcium Fluo-4 fluorescence; carbachol added at its EC20; 0 = buffer wells, 100 = carbachol control;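 active means duplicate-averaged calcium response above the buffer-only control mean plus 5 SD of those controls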;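 further: integrated fluorescence ratio F max minus min over baseline F0; higher response in RGS4-induced cells means RGS4 inhibition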
# RGS4 uninduced = carbachol calcium response in non-induced M3R cells, confirmation, counter-screen for RGS4 inhibitor project, cell-based, HEK293 M3R. 20% of 1,900 active. activity (percent), % at 10 µM. shares compounds with RGS4 inh. carbachol calcium Fluo-4; submaximal (EC20) carbachol stimulus; buffer wells 0%, carbachol control wells 100%; call rule not given here;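 further: RGS4 induction absent so cells express M3R without RGS4; higher means more calcium signal and flags a non-specific hit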
# M3R basal Ca ctr = signal in non-induced cells without carbachol, RGS4 inhibitor counter-screen | shares compounds with RGS4 inh | HEK293 M3R/RGS4 non-induced, Fluo-4 calcium, no carbachol; normalised: buffer wells 0%, carbachol wells 100% | calcium response (agonist-mode artifact), % at 10 µM | 22% of 1,900 active;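 active means duplicate-averaged calcium rise in uninduced cells above buffer wells' mean plus 5 SD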
# The depositor's hits bear a star; i = inactive; · = no result shown. Most compounds without a hit are left out; they make up all but 3.5% or so of the library.
SMILES,MrgX1 antag,MrgX1 allo act,RGS4 pot,MrgX1 ag,RGS4 inh,RGS4 block valid,RGS4 uninduced,M3R basal Ca ctr
N#Cc1ccc(C2=NC(C(F)(F)F)(C(F)(F)F)c3c(n(Cc4ccco4)c(=O)[nH]c3=O)N2)cc1,i,i,i,37*,6.1*,13%*,i,16%*
CNc1nc(N)c([N+](=O)[O-])c(NC2CCCCC2)n1,i,i,i,i,6*,32%*,39%*,i
O=C(NNc1nc(=O)c2cccnc2s1)c1ccccc1O,i,i,i,i,5.2*,18%*,i,i
CC(=O)CCc1oc2ccc(NC(C)=O)cc2c1-c1ccc(C)o1,i,i,i,i,5.3*,i,i,i
CCOC(=O)Cn1cc(/C=C/[N+](=O)[O-])c2ccccc21,i,i,i,33*,17*,56%*,61%*,14%*
CCNc1nc2c(c(=O)n(C)c(=O)n2C)n1CCCc1ccccc1,i,i,i,i,i,·,·,·
CC(C)c1ccc(OCCCCN2CCCCC2)cc1,i,i,i,i,i,·,·,·
COc1cc(-c2noc(C3CCCN(C(=O)c4c(F)cccc4F)C3)n2)cc(OC)c1OC (stereo unspecified),i,i,i,i,i,·,·,·
O=C(N/N=C/c1c[nH]c2ccccc12)c1ccc2c(c1)OCCO2,i,i,i,i,i,·,·,·
CC(C)(C)c1cc(-n2ccnc2)n2ncc(-c3ccc(Cl)cc3)c2n1,i,i,i,i,4.7*,14%*,i,i
Cc1nc(Oc2ccc(S(=O)(=O)N3CCOCC3)cc2Cl)c2c3c(sc2n1)CCCC3,i,i,i,i,i,·,·,·
COc1cc2c(cc1OC)CN(CCC(=O)c1ccc(Br)cc1)CC2,i,i,i,i,21*,54%*,i,28%*
COc1cccc(CNC(=O)C2CCC(=O)N(C3CC3)C2)c1OC (stereo unspecified),·,·,i,·,i,·,·,·
Cc1cccc(N=C2NC(=O)S/C2=C\c2ccco2)c1,i,i,i,i,i,·,·,·
O=c1c(C/C=C/c2ccccc2)c(O)ccn1CCc1c[nH]c2ccccc12,i,i,i,i,5.7*,12%*,30%*,i
O=C(CN(C(=O)Cn1nnc(-c2ccc(F)cc2)n1)c1ccc(F)cc1)NC1CCCC1,i,i,i,i,i,·,·,·
CCOc1ccc(Nc2nnc(Cc3ccc(OC)cc3)c(=O)[nH]2)cc1,i,i,i,i,i,·,·,·
O=C(/C=C/c1ccncc1)c1ccc2c(c1)OCCO2,i,i,i,i,7.5*,32%*,i,i
COc1cc(/C=C/C(=O)c2ccc(O)cc2)ccc1OCC#N,i,i,i,i,4.7*,10%*,i,i
Cc1c(/C=N/NC(=O)CNc2ccccc2)c2ccccn2c1C(=O)c1ccncc1,i,i,i,i,i,i,i,i
O=C(CC1C(=O)NCCN1C(=O)Nc1ccccc1)Nc1cc(Cl)cc(Cl)c1 (stereo unspecified),i,i,i,i,6.1*,23%*,i,i
CCCNC(=O)N1CCCC(C(=O)c2cccc(Cl)c2)C1 (stereo unspecified),i,i,i,i,i,·,·,·
Cc1ccc(C2CC2c2n[nH]c(=S)n2-c2ccc(Cl)cc2)cc1 (stereo unspecified),i,i,i,i,i,·,·,·
Cc1cccc(CS(=O)(=O)c2nnc([C@H](Cc3ccccc3)NC(=O)OC(C)(C)C)o2)c1,i,i,i,i,i,·,·,·
Cc1ccc(Nc2nc(N)nc(CN3CCN(Cc4ccc5c(c4)OCO5)CC3)n2)cc1C,·,·,i,·,i,i,i,i
SMILES,MrgX1 antag,MrgX1 allo act,RGS4 pot,MrgX1 ag,RGS4 inh,RGS4 block valid,RGS4 uninduced,M3R basal Ca ctr
CCCOc1ccc(N2C(=O)CC(S/C(N)=N/N=C(\C)c3cccs3)C2=O)cc1 (stereo unspecified),i,i,i,i,i,·,i,i
COc1cccc(/C=C/c2[nH]c(=O)[nH]c(=O)c2[N+](=O)[O-])c1O,i,i,i,i,5.3*,17%*,i,i
CN(CCOc1ccc(Cl)c(Cl)c1)Cc1ccccc1,i,i,i,i,i,·,·,·
CCOc1c(Cl)cc(CNc2ccc(N3CCCC3)cc2)cc1OC,·,·,i,·,5.7*,18%*,i,i
O=C1CN(C(=O)CNC(=O)c2ccc(Cl)cc2Cl)CCN1,i,i,i,i,i,·,·,·
O=c1cc(-c2ccccc2Cl)oc2c([N+](=O)[O-])c(O)cc(O)c12,i,i,i,i,10*,32%*,52%*,i
O=C(CC(Nc1ccc(F)cc1)C(=O)OCC(=O)c1cccs1)c1ccccc1 (stereo unspecified),i,i,i,i,6.2*,i,i,i
COc1ccccc1CNc1ncccn1,i,i,i,i,i,·,·,·
Cc1cc(C)c(C(=O)CC(=O)c2ccccc2Cl)c(O)c1,i,i,i,i,i,·,·,·
O=c1c(F)cn(C2CCCO2)c(=O)n1Cc1ccc(Cl)cc1 (stereo unspecified),i,i,i,i,i,·,·,·
CCOc1ccc(C2=CSC3=NCCN23)cc1Cl,i,i,i,i,i,·,·,·
C=C(C)c1cccc(C(C)(C)NC(=O)N2CCC(C(N)=O)CC2)c1,i,i,i,i,i,·,·,·
Cc1ccc(C(C)C)c(OCCNC(=O)c2cncc(Br)c2)c1,i,i,i,i,i,·,·,·
CCc1ccc(CNc2ccc3c(c2)ncn3C(C)(C)C)cc1,i,i,i,i,i,·,·,·
O=C(/C=C/c1cccc(O)c1)c1cccnc1,i,i,i,i,5.8*,8.5%*,i,10%*
Nc1ncnc2c1nc(SCCO)n2Cc1ccccc1,i,i,i,i,i,·,·,·

# Screening data (PubChem)
